The source made the active and inactive calls. No cut-off for these calls is given here.
Columns and labels:
[1] = tested on: SK-OV-3; assay: Cytotoxicity against human SKOV3 cells after 48 hrs by MTT assay; format: functional, cell-based; conditions: SK-OV-3, 48 h
Summary of the method: (§1)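 ATCC lines grown in DMEM or RPMI with 10% FBS and antibiotic-antimycotic, 37 °C, 5% CO2. Seeded at 3×10^4 cells/well, 24 h before dosing with vehicle (DMSO) controls. […] Cisplatin as reference.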

[2] = tested on: HeLa; assay: Cytotoxicity against human HeLa cells after 48 hrs by MTT assay; format: functional, cell-based; summary of the method: as §1
[3] = tested on: HT-1080; assay: Cytotoxicity against human HT1080 cells after 48 hrs by MTT assay; format: functional, cell-based; conditions: HT-1080, 48 h; summary of the method: as §1
[4] = tested on: PC-3; assay: Cytotoxicity against human PC3 cells after 48 hrs by MTT assay; format: functional, cell-based; conditions: PC-3, 48 h; summary of the method: as §1
[5] = tested on: HEK-293T; assay: Cytotoxicity against human HEK293T cells after 48 hrs by MTT assay; format: cell-based; summary of the method: as §1
[6] = tested on: SK-OV-3; assay: Induction of apoptosis in human SKOV3 cells assessed as increase in caspase3 activity at 0.2 uM using Ac-DEVDpNA as substrate pretreated for 24 hrs followed by substrate addition and measured for 2 hrs by colorimetric analysis relative to control; format: functional
Summary of the method: (§2)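 SKOV-3 cells (2×10^5/well) exposed 24 h, trypsinised, lysed 20 min, and lysate cleared at 15000 rpm for 10 min at 4 °C. Supernatant incubated with reaction buffer and Ac-DEVD-pNA 2 h at 37 °C, then read at 405 nm. Activity expressed as fold of untreated control (set to 1).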

[7] = tested on: SK-OV-3; assay: Induction of oxidative stress in human SKOV3 cells assessed as ROS generation by measuring fluorescence intensity at 0.1 uM after 24 hrs by carboxy-H2DCFDA dye-based flow cytometric analysis (reference value: 100%); format: functional
Summary of the method: (§3)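 SKOV-3 cells (2×10^5/well) exposed 24 h, trypsinised, and loaded with 10 µM carboxy-H2DCFDA in PBS 15 min at room temperature in the dark. After washing, green DCF fluorescence was read by flow cytometry and expressed as % of control (100%).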

[8] = tested on: SK-OV-3; assay: Induction of oxidative stress in human SKOV3 cells assessed as ROS generation by measuring fluorescence intensity at 0.5 uM after 24 hrs by carboxy-H2DCFDA dye-based flow cytometric analysis (reference value: 100%); format: functional; summary of the method: as §3
[9] = tested on: SK-OV-3; assay: Induction of apoptosis in human SKOV3 cells assessed as chromatin condensation at 0.1 to 0.5 uM after 24 hrs by […] staining-based fluorescence microscopic analysis; format: functional, cell-based
Summary of the method: (§4)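 SKOV-3 cells on coverslips (5×10^5/well), adhered 24 h, then exposed 24 h. Fixed in 4% formaldehyde 10 min at 4 °C, stained with […] (5 µg/mL) 30 min at room temperature, and nuclear morphology scored by fluorescence microscopy (ex 350/em 460 nm, 20×).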

[10] = tested on: SK-OV-3; assay: Cell cycle arrest in human SKOV3 cells assessed as decrease in cells at G0/G1 phase at 0.1 to 0.5 uM after 24 hrs by propidium iodide staining-based flow cytometric analysis; format: functional
Summary of the method: (§5)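 SKOV-3 cells (1×10^6/well) exposed 24 h, trypsinised, washed in PBS, fixed in 70% ethanol 30 min at 4 °C, stained 15 min in the dark at room temperature with PBS containing propidium iodide, Triton X and DNase-free RNase A. DNA content read by flow cytometry (15,000 events per methods; legend cites 10,000 cells). G0/G1, S and G2/M percentages taken from instrument software.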

[11] = tested on: SK-OV-3; assay: Cell cycle arrest in human SKOV3 cells assessed as accumulation of cells at S phase at 0.5 uM after 24 hrs by propidium iodide staining-based flow cytometric analysis (reference value: 5%); format: functional; summary of the method: as §5
[12] = tested on: SK-OV-3; assay: Inhibition of spheroid growth in human SKOV3 cells at 0.5 uM after 72 hrs by phase contrast microscopic analysis; format: functional, cell-based
Summary of the method: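 SKOV-3 cells (5000/well) in ultra-low-attachment round-bottom wells, grown 2 days to form spheroids, then exposed for 72 h. Spheroid growth and surface area assessed by phase contrast microscopy.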

[13] = tested on: SK-OV-3; assay: Induction of apoptosis in human SKOV3 cells assessed as increase in pyknotic nuclei at 0.1 to 0.5 uM after 24 hrs by […] staining-based fluorescence microscopic analysis; format: functional, cell-based; summary of the method: as §4
[14] = tested on: SK-OV-3; assay: Cell cycle arrest in human SKOV3 cells assessed as accumulation of cells at S phase at 0.2 uM after 24 hrs by propidium iodide staining-based flow cytometric analysis (reference value: 5%); format: functional; summary of the method: as §5
[15] = tested on: SK-OV-3; assay: Cell cycle arrest in human SKOV3 cells assessed as accumulation of cells at S phase at 0.1 uM after 24 hrs by propidium iodide staining-based flow cytometric analysis (reference value: 5%); format: functional; summary of the method: as §5
[16] = tested on: SK-OV-3; assay: Induction of oxidative stress in human SKOV3 cells assessed as ROS generation by measuring fluorescence intensity at 0.1 to 0.5 uM after 24 hrs by carboxy-H2DCFDA dye-based flow cytometric analysis relative to untreated control; format: functional; summary of the method: as §3
[17] = tested on: SK-OV-3; assay: Cell cycle arrest in human SKOV3 cells assessed as accumulation of cells at G2/M phase at 0.1 uM after 24 hrs by propidium iodide staining-based flow cytometric analysis (reference value: 14.7%); format: functional; summary of the method: as §5
[18] = tested on: SK-OV-3; assay: Cell cycle arrest in human SKOV3 cells assessed as accumulation of cells at G2/M phase at 0.2 uM after 24 hrs by propidium iodide staining-based flow cytometric analysis (reference value: 14.7%); format: functional; summary of the method: as §5
[19] = Selectivity index, ratio of IC50 for cytotoxicity against human HEK293T cells to IC50 for cytotoxicity against human SKOV3 cells after 48 hrs by MTT assay; format: toxicity, cell-based; conditions: HEK293T cells versus SKOV3 cells, read-out: Ratio IC50
[20] = tested on: SK-OV-3; assay: Induction of apoptosis in human SKOV3 cells assessed as increase in horse shoe shaped nuclei at 0.1 to 0.5 uM after 24 hrs by […] staining-based fluorescence microscopic analysis; format: functional, cell-based; summary of the method: as §4
[21] = tested on: SK-OV-3; assay: Induction of apoptosis in human SKOV3 cells assessed as disruption of mitochondrial membrane potential at 0.1 to 0.5 uM after 24 hrs by JC-1 dye-based fluorescence microscopic analysis; format: functional, cell-based
Summary of the method: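 SKOV-3 cells at 5×10^5 cells/mL, adhered overnight, exposed 24 h with DMSO-treated controls. Stained with JC-1 (5 µg/mL in PBS) 30 min at room temperature, washed, and imaged in red (J-aggregate) and green (monomer) channels by fluorescence microscopy at 20×.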

[22] = tested on: SK-OV-3; assay: Induction of oxidative stress in human SKOV3 cells assessed as ROS generation by measuring fluorescence intensity at 0.2 uM after 24 hrs by carboxy-H2DCFDA dye-based flow cytometric analysis (reference value: 100%); format: functional; summary of the method: as §3
[23] = tested on: SK-OV-3; assay: Induction of apoptosis in human SKOV3 cells assessed as increase in caspase3 activity at 0.5 uM using Ac-DEVDpNA as substrate pretreated for 24 hrs followed by substrate addition and measured for 2 hrs by colorimetric analysis relative to control; format: functional; summary of the method: as §2
[24] = species on record: Homo sapiens; assay: Inhibition of F-actin polymerization in human SKOV3 cells assessed as induction of stress fibers disruption around nucleus at 0.1 to 0.5 uM after 24 hrs by rhodamine-phalloidin/[…] staining-based confocal fluorescence microscopic analysis; format: cell-based
Summary of the method: (§6)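 SKOV-3 cells (1×10^6/well) on coverslips, grown 24 h, then exposed 24 h. Washed, fixed in 4% paraformaldehyde in PBS, stained with rhodamine-phalloidin (F-actin) and […] (nuclei), mounted in anti-fade medium, and imaged by confocal microscopy at 20×.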

[25] = tested on: SK-OV-3; assay: Induction of apoptosis in human SKOV3 cells assessed as nuclear fragmentation at 0.1 to 0.5 uM after 24 hrs by […] staining-based fluorescence microscopic analysis; format: functional, cell-based; summary of the method: as §4
[26] = species on record: Homo sapiens; assay: Inhibition of F-actin polymerization in human SKOV3 cells assessed as decrease in F-actin extensions at 0.1 to 0.5 uM after 24 hrs by rhodamine-phalloidin/[…] staining-based confocal fluorescence microscopic analysis; format: cell-based; summary of the method: as §6
[27] = tested on: SK-OV-3; assay: Cell cycle arrest in human SKOV3 cells assessed as accumulation of cells at G2/M phase at 0.5 uM after 24 hrs by propidium iodide staining-based flow cytometric analysis (reference value: 14.7%); format: functional; summary of the method: as §5
[28] = tested on: SK-OV-3; assay: Induction of apoptosis in human SKOV3 cells assessed as increase in caspase3 activity at 0.1 uM using Ac-DEVDpNA as substrate pretreated for 24 hrs followed by substrate addition and measured for 2 hrs by colorimetric analysis relative to control; format: functional; summary of the method: as §2

## COc1cc2c3c(c4cc(OC)c(OC)cc4c2cc1OC)C(c1ccc(C(C)C)cc1)C1=C(CCCC1=O)N3 (stereo not drawn)
[1]
  IC50: 4.81 µM
[2]
  IC50: 13.6 µM
[3]
  IC50: 11.7 µM
[4]
  IC50: 5.67 µM
[5]
  IC50: 41.5 µM

## COc1cc(C2C3=C(CC(C)(C)CC3=O)Nc3c2c2cc(OC)c(OC)cc2c2cc(OC)c(OC)cc32)ccc1O (stereo not drawn)
[1]
  IC50: 13.6 µM
[2]
  IC50: 11.7 µM
[3]
  IC50: 9.83 µM
[4]
  IC50: 23.8 µM
[5]
  IC50: > 50 µM

## COc1cc2c3c(c4cc(OC)c(OC)cc4c2cc1OC)C(c1ccc(Cl)cc1)C1=C(CC(C)(C)CC1=O)N3 (stereo not drawn)
[1]
  IC50: 15.9 µM
[2]
  IC50: 38.8 µM
[3]
  IC50: 30.1 µM
[4]
  IC50: > 50 µM
[5]
  IC50: > 50 µM

## COc1cc2c3c(c4cc(OC)c(OC)cc4c2cc1OC)C(c1ccc2c(c1)OCO2)C1=C(CC(C)(C)CC1=O)N3 (stereo not drawn)
[1]
  IC50: 4.66 µM
[2]
  IC50: 1.35 µM
[3]
  IC50: 4.32 µM
[4]
  IC50: 7.7 µM
[5]
  IC50: 24.6 µM

## COc1cc2c3c(c4cc(OC)c(OC)cc4c2cc1OC)C(c1cccc2ccccc12)C1=C(CCCC1=O)N3 (stereo not drawn)
[1]
  IC50: 2.67 µM
[2]
  IC50: 6.87 µM
[3]
  IC50: 3.83 µM
[4]
  IC50: 5.31 µM
[5]
  IC50: 14.4 µM

## COc1ccc(C2C3=C(CCCC3=O)Nc3c2c2cc(OC)c(OC)cc2c2cc(OC)c(OC)cc32)cc1OC (stereo not drawn)
[1]
  IC50: 11.5 µM
[2]
  IC50: > 50 µM
[3]
  IC50: 25.7 µM
[4]
  IC50: > 50 µM
[5]
  IC50: > 50 µM

## COc1cc2c3c(c4cc(OC)c(OC)cc4c2cc1OC)C(c1cccc(C(F)(F)F)c1)C1=C(CCCC1=O)N3 (stereo not drawn)
[6]
  fold change (FC): 2.45
[7]
  Activity: 128.5%
[8]
  Activity: 204.76%
[9]
  Activity: Active
[1]
  IC50: 0.24 µM
[10]
  Activity: Active
[11]
  Activity: 14.1%
[2]
  IC50: 4.38 µM
[12]
  inhibition: Active
[13]
  Activity: Active
[14]
  Activity: 19.3%
[15]
  Activity: 2.3%
[16]
  fold change (FC): 2
[17]
  Activity: 22.6%
[18]
  Activity: 33.5%
[19]
  selectivity ratio at 48 h: 77
[3]
  IC50: 3.89 µM
[20]
  Activity: Active
[21]
  Activity: Active
[22]
  Activity: 150.3%
[23]
  fold change (FC): 3.78
[4]
  IC50: 11.8 µM
[24]
  inhibition: Active
[25]
  Activity: Active
[26]
  inhibition: Active
[5]
  IC50: 18.5 µM
[27]
  Activity: 37.9%
[28]
  fold change (FC): 1.58

## COc1cc2c3c(c4cc(OC)c(OC)cc4c2cc1OC)C(c1cc(OC)c(OC)c(OC)c1)C1=C(CC(C)(C)CC1=O)N3 (stereo not drawn)
[1]
  IC50: 10.8 µM
[2]
  IC50: 12.1 µM
[3]
  IC50: 16.3 µM
[4]
  IC50: 8.9 µM
[5]
  IC50: 29.2 µM

## COc1cc2c3c(c4cc(OC)c(OC)cc4c2cc1OC)C(c1cccs1)C1=C(CCCC1=O)N3 (stereo not drawn)
[1]
  IC50: 2.35 µM
[2]
  IC50: 2.46 µM
[3]
  IC50: 3.78 µM
[4]
  IC50: 5.89 µM
[5]
  IC50: 15.5 µM
